For 57 compounds, inhibition results are on record in PubChem BioAssay AID2178 (The Scripps Research Institute Molecular Screening Center, 2009).

The campaign covered roughly 2,400 compounds. Fewer than 10 were called active. These entries were drawn from the full list. Unmarked numbers belong to inactive results.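 Rule for the calls: active = average inhibition across replicates above the hit cutoff set in the earlier primary screen; inactive = the rest.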

Chain of Procathepsin L (Homo sapiens) (P07711 whole entry, looked up): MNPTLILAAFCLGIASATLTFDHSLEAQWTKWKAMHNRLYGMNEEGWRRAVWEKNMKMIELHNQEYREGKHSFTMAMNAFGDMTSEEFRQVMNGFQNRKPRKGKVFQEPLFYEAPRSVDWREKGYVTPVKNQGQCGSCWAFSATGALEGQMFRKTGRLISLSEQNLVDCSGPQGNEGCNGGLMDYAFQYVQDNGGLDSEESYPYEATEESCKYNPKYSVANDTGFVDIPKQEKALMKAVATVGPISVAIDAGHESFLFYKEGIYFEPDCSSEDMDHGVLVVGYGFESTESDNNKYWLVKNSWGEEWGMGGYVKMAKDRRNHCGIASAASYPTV

The experiment concerns the target Procathepsin L (Homo sapiens) (UniProt P07711). The experiment is described as follows: CTSL1 protease inhibition confirmation – biochemical, QFRET, triplicate, counter-screen for PFM18AAP inhibitor project (AID 2178).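 Note: 0% = median of test compound wells and 100% = Z-Phe-Ala-diazomethylketone 1 µM.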 To be noted: purified cathepsin L1, Z-Leu-Arg-MCA fluorescence; at 5.96 µM; hits give high values. The method in brief: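 System: Purified cathepsin L1 | Amount: Enzyme 1.5 µg/mL before substrate addition | Also added: Z-Leu-Arg-MCA fluorogenic substrate | Incubation: Enzyme-compound preincubation 30 min, substrate reaction 90 min, 25 °C | Technique: MCA fluorescence measured at substrate addition and at 90 min | Measure: Percent inhibition from fluorescence change | Replicates: Triplicate wells per compound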
A general note: Counterscreens check selectivity or assay interference.
As for `Cc1ccc(-c2noc(CC(c3ccccc3)c3ccccc3)n2)cc1`, the inhibition is 2.35%.

With `CC(/C=C/C1(O)C(C)CC(=O)CC1(C)C)OC1OC(CO)C(O)C(O)C1O` (configuration not stated), the inhibition is -6.26%. With `Cc1cc2c(C)nc(N/N=C/c3ccccc3)nc2o1`, the inhibition is 3.67%. To `O=C1CCCCN1CCCC(=O)N1CCCC(Nc2ccc(F)cc2)C1` (configuration not stated) belongs -1.53%; to `O=c1nc(N/N=C/c2ccco2)cn[nH]1`, 8.33%. Turning to `O=C(COc1ccc([N+](=O)[O-])cc1Cl)Nn1cnnc1`, the inhibition is -1.51%. The value for `O=C(Nc1ccccc1Cl)Nn1cnnc1` was -5.2%. With `COc1ccc(OC)c(Nc2nc(-c3ccc(O)c(O)c3)cs2)c1`, the inhibition was 4.97%. Turning to `Cc1cc2nc3c(=O)n(Cc4ccccc4)c(=O)[nH]c3nc2cc1N`, the inhibition was 2.68%. To `Cc1cc(-c2ccc(/C=N/n3cnnc3)o2)c([N+](=O)[O-])cc1C` belongs 1.38%.

Take `O=C(CC(n1cncn1)C(Cl)(Cl)Cl)c1ccc([N+](=O)[O-])cc1` (configuration not stated): the inhibition is 1.47%. To `Cc1ccc(Cl)cc1-c1ccc(/C=N/n2cnnc2)o1` belongs 3.57%. The value for `COc1cc(S(=O)(=O)Nc2ncn[nH]2)ccc1Cl` was 0.28%; that for `O=[N+]([O-])c1ccc(N2CCN(c3ccc(O)cc3)CC2)c(Cl)c1` was 0.99%; that for `COc1cccc2cc(-c3cc(=O)oc4cc(C)c(O)cc34)oc12` was -0.83%. To `CC(=O)N(c1ccc2oc(=O)sc2c1)S(=O)(=O)c1ccc(C)cc1` belongs -0.05%; to `O=S(=O)(c1ccc(NC(=S)NN=C(C2CC2)C2CC2)cc1)N1CCOCC1`, 0.19%.

Consider `COc1cc(NC(=S)N2CCCC(C)C2)c(OC)cc1Cl` (configuration not stated), for which the inhibition was -10.4%.

Regarding `Cc1ccsc1/C=N/Nc1ccc(Cl)nn1`, the inhibition was 0.84%. `COc1ccccc1-c1nnc(SCC(=O)Nc2cc(C)on2)o1`: the inhibition was 8.93%. The value for `O=C(N/N=C/c1ccc(O)c(O)c1)C1c2ccccc2Oc2ccccc21` was -5.02%; that for `O=C(CN1CCN(S(=O)(=O)c2cc(Cl)ccc2Cl)CC1)c1ccc(O)c(O)c1` was -1.56%.

For `O=C(Cn1c[n+](CC(=O)c2ccc([N+](=O)[O-])cc2)cn1)c1ccc([N+](=O)[O-])cc1`, the inhibition was 13.7%. To `Cc1ccc(NC(=O)c2c(NC(=O)CCC(=O)O)sc3c2CCCCC3)cc1` belongs 5.04%.

On to `CC/C(C)=N/Nc1nc2sc3c(c2c(=O)[nH]1)CC(C)(C)OC3`, for which the inhibition was 2.48%. The value for `Cn1sc(=O)c2cc(S(=O)(=O)NC3CC3)ccc21` was -0.58%; that for `CCOc1ccc(-n2c(O)c(/C=N/Nc3nnc(C)c(=O)[nH]3)c3ccccc3c2=O)cc1` was -0.55%; that for `Oc1cccc(/C=N/Nc2ccc(Cl)nn2)c1O` was 2.12%.

As to `Cc1c(CC(=O)N2CCN(C(=O)C3COc4ccccc4O3)CC2)c(=O)oc2c(O)c(O)ccc12` (configuration not stated), the inhibition was 0.56%. On to `O=C(CSC(=S)N1CCOCC1)c1cc(Br)cc(Br)c1O`, for which the inhibition was -2.37%. The value for `CNC(=O)c1c(NC(NC(=O)c2ccco2)C(=O)c2ccc(Cl)cc2)sc2c1CCCC2` (configuration not stated) was -3.32%. `N#CCC(=O)N/N=C/c1ccc(SCC(=O)Nc2ccccc2)o1`: the inhibition is -1.02%. To `CC(=O)c1ccc(NC(=O)CCc2nnc3ccc(NCc4ccco4)nn23)cc1` belongs -4.62%; to `c1ccc(-c2ccc3c(c2)NC(C2Nc4cc(-c5ccccc5)ccc4O2)O3)cc1` (configuration not stated), 0.56%; to `CCN(CC)S(=O)(=O)c1cc([N+](=O)[O-])ccc1NNC(=O)Nc1ccccc1`, 5.14%. To `COc1cc(Br)cc(/C=N/c2ncn[nH]2)c1O` belongs -0.48%; to `Oc1c(C(c2ccco2)N2CCC3(CC2)OCCO3)sc2ncnn12` (configuration not stated), -2.01%. To `Cc1onc(-c2ccccc2)c1C(=O)NNC(=S)NC(=O)c1ccc(F)cc1` belongs 3.64%; to `O=C(CSc1ncn[nH]1)Nc1nc(-c2cccc([N+](=O)[O-])c2)cs1`, 1.01%; to `COc1ccc(/C=N/Nc2nc3ccccc3o2)cc1OC`, -3.54%. With `Cc1cc([N+](=O)[O-])c(-c2ccc(/C=N/n3cnnc3)o2)cc1Cl`, the inhibition is 5.55%. Turning to `O=C(CSc1ncn[nH]1)Nc1nsc(-c2ccccc2)n1`, the inhibition was 1.95%. Take `NC(=O)c1c(Nc2nc3c(F)cccc3s2)sc2c1CCCC2`: the inhibition was 3.61%. The value for `CCOC(=O)NNc1cc(C(F)(F)F)ccn1` was 4.25%; that for `Cc1cc(/C=N/Nc2ccc([N+](=O)[O-])cn2)c(C)n1-c1cccc(C(=O)O)c1` was 3.84%; that for `S=c1[nH]c(-c2cccs2)cn1-c1ccccc1` was -4.9%. Take `Cc1nccn1CC(=O)N/N=C/c1ccc(O)c(O)c1`: the inhibition was 5.14%.

As for `Oc1ccc(-c2csc(Nc3cccnc3)n2)cc1`, the inhibition is 6.56%.

`O=C(NNC(=O)c1ccco1)Nc1ccccc1`: the inhibition was 2.81%.

Consider `CCOCCCNC(=O)c1ccc(CS(=O)(=O)c2cccc(C(F)(F)F)c2)o1`, for which the inhibition was -1.17%. To `ONC(=Nc1ccccc1)c1ccccc1Cl` belongs 1.1%. To `CCN1/C(=C/C(=S)Nc2ccccc2)Sc2ccccc21` belongs 0.64%; to `OCCN1CCN(C(=S)c2ccc(-c3ccccc3)cc2)CC1`, -0.85%. To `CCn1c(CNS(=O)(=O)c2ccc(Cl)cc2)n[nH]c1=S` belongs 1.4%; to `CC1(C)CC(=O)C/C(=N\NC(=O)c2cccs2)C1`, -0.13%. Take `Cc1ccnc(-n2sc3ccccc3c2=O)n1`: the inhibition was -1.29%. To `Cc1nnc(SCC(=O)Nn2cnnc2)s1` belongs 1.95%.

For orientation: inhibition means the change of the read-out against control, counted positive when it falls.
